The nature of test [1]: inhibitors of TNFa-induced NFkB p65 translocation, primary screen, imaging, HUVEC, MLSMR starter and 10KST1 sets (AID 438).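 Also: compound added about 3h40 before a 20 min TNFalpha stimulation.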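 As to inhibition: signal is the nuclear over cytoplasmic p65 intensity ratio per well.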 As to conditions: HUVEC TNFa-induced p65 nuclear translocation; cell count: measured here: nuclei count (cytotoxicity indicator), at 2.08 µM; inhibition: at 2 µM, stronger effect = higher value, 0% TNFa-plus-vehicle, 100% no-TNFa wells.
Test [2] in a line: inhibitors of mutant huntingtin aggregation, primary screen, imaging, exon1htt(103Q)mCFP cells, high-content imaging (AID 483;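 active = visual image review flags a hit and inhibition of aggregation exceeds 20%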;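 also: compound exposure lasted 3 days before fixation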;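 as to nuclei count: percent of the per-plate median nuclei count of sample wells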). The conditions noted are these: exon1htt(103Q)mCFP cell line, aggregate imaging, at 2 µM; inhibition of aggregation: stronger effect = higher value; nuclei count: measured here: cell count, toxicity.
Test [3] can be described thus: inhibitors of E-selectin induction by TNFa, primary screen, imaging, HUVEC, immunofluorescence, MLSMR starter and 10KST1 sets (AID 487;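 active = visually confirmed hit in the image check and inhibition above 20%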;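 as to inhibition: signal is fraction of cell area covered by stained E-selectin grains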;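 as to nuclei count: 100% = median nuclei count of all wells on the same plate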). The conditions noted are these: HUVEC TNFalpha-induced E-selectin immunofluorescence imaging, at 2 µM; inhibition: stronger effect = higher value; nuclei count: measured here: cell number, toxicity.
Test [4] deals with Voltage-gated potassium channel subunit beta-2 (Rattus norvegicus) (UniProt P62483). Nature of the test: KvBeta enzyme negative modulators, primary screen, biochemical, NADPH fluorescence (AID 622;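 active = fluorescence slope higher than the sample average by over 3 SD, cut at about -0.22 in these data, passing the limit was not always enough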;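 also: slope of raw intensity against log time taken from 70 to 1610 s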). As to conditions: recombinant KvBeta, 4-cyanobenzaldehyde reduction, at 10 µM, stronger effect = higher value.
Chain of Voltage-gated potassium channel subunit beta-2 (Rattus norvegicus) (P62483 whole entry, looked up): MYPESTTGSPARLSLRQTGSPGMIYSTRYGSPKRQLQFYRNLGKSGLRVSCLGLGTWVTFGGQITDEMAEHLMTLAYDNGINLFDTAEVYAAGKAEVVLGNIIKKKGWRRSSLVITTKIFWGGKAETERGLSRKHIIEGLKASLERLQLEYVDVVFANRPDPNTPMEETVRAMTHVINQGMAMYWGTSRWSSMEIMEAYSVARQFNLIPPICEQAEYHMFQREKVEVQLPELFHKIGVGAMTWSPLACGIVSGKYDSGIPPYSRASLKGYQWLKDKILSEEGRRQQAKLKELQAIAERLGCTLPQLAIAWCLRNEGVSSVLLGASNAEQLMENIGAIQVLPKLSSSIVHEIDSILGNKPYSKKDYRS
Test [5] shares this target. Put plainly: KvBeta positive modulators, primary screen, biochemical, NADPH fluorescence (AID 623;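 active = NADPH fluorescence slope more negative than the mean of all samples by about 3 SD, 99.7% confidence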;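 also: fluorescence intensity change per second fitted from 20 to 320 s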). As to conditions: Recombinant KvBeta, NADPH fluorescence decrease slope, 10 min; at 10 µM; stronger effect = lower value.
Test [6] addresses Muscarinic acetylcholine receptor M4 (Homo sapiens) (UniProt P08173). Nature of the test: compounds altering M4/GIRK thallium flux, either direction, primary screen, M4 allosteric agonist project, cell-based, HEK293 M4/GIRK, BTC-AM (AID 625;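 active = fluorescence slope after compound addition differing from the mean of all tested samples at 99.7% confidence, mostly higher but some lower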;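 also: thallium influx through GIRK channels coupled to M4 in HEK293 cells with BTC-AM dye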). As to conditions: at 10 µM, actives lie on both sides. An outline of the steps:
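System: HEK293 cells with M4 receptor and GIRK channels | Incubation: Cells overnight at 37 °C, BTC-AM loading 1 h, reads 2 min total | Technique: Kinetic BTC-AM fluorescence sampled at 1 Hz, 10 s pre-addition baseline | Measure: Post-addition slope, 15–24 s, of baseline-normalized fluorescence | Control set: Carbachol positive, DMSO negative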

Test [7] in a line: inhibitors of Sendai virus-induced IRF3 signaling, primary screen, TLR/RLR signaling modifier project, cell-based, Sendai virus stimulus, luciferase, 10K MLSCN set (AID 602276;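 active = inhibition at or above 50% at 10 µM; inactive = inhibition below 50%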;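 also: firefly luciferase from ISG56 promoter only with Renilla not read in this screen; 0% = Sendai virus plus DMSO and 100% = medium plus DMSO without virus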). The conditions noted are these: HEK293 RL24 IRF3 luciferase reporter, at 10 µM, stronger effect = higher value. For orientation: In a reporter assay the amount or activity of a reporter protein is the signal.
A short description of test [8]: inhibitors of poly I:C-induced TLR3 signaling, primary screen, cell-based, poly I:C stimulus, luciferase, 10K MLSCN set (AID 602277;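 active = inhibition of the reporter signal at or above 50%; inactive = inhibition below 50%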). As to conditions: HEK293-TLR3 RL24 IRF3 luciferase reporter, at 10 µM, stronger effect = higher value.

SMILES strings stand for the structures. Calls of active or inactive are those of the source.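 The calls were made as follows, unless noted: active = inhibition above 20% together with a positive visual image hit; inconclusive = visual image hit but inhibition not above 20%; inactive = no visual image hit.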

Chain of Muscarinic acetylcholine receptor M4 (Homo sapiens) (P08173 whole entry, looked up): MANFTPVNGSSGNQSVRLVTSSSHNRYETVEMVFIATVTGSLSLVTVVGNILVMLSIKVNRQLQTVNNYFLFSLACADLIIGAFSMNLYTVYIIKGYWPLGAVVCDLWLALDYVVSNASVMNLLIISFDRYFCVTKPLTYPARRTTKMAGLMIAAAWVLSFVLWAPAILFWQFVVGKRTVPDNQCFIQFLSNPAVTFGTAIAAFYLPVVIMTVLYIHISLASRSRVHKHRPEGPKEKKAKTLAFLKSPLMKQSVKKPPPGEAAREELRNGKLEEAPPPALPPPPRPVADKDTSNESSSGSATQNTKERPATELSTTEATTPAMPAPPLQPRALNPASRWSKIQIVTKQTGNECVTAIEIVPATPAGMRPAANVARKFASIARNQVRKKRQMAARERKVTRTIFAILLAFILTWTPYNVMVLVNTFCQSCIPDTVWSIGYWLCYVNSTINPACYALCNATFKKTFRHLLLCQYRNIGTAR

Broadly, the inhibition is the change of the read-out against control, counted positive when it falls. As for `Cc1ccc(S(=O)(=O)N(CC(=O)N2CCC(C(N)=O)CC2)c2cccc(C(F)(F)F)c2)cc1`, in test [1], the cell count was 327. The inhibition was 1% (inactive) in test [1], -15.7% (inactive) in test [3], 25.2% (inactive) in test [7] and 25.1% (inactive) in test [8]. In addition, the inhibition of aggregation in test [2] is -0.2% (inactive). Also, the nuclei count is 112% in test [2] and 114% in test [3]. Further, the fluorescence slope in test [4] is -0.556 (inactive); in test [6], 0.00443 (inactive). Further, the NADPH fluorescence slope in test [5] is 5.5e-06 (inactive).
Regarding `CCOc1ccc(OCC)c2sc(C)nc12`, the cell count in test [1] was found to be 339. Also, the inhibition was 2.4% (inactive) in test [1], 1% (inactive) in test [3], 12.4% (inactive) in test [7] and -8.47% (inactive) in test [8]. Moreover, the inhibition of aggregation in test [2] was 8.2% (inactive). Besides, the nuclei count is 102% in test [2] and 106% in test [3]. The fluorescence slope in test [4] was -0.591 (inactive); in test [6], 0.00571 (inactive). Also, the NADPH fluorescence slope in test [5] was -5.9e-05 (inactive).
As for `CCn1cc(C(=O)Nc2cc3c(cc2NC(C)=O)OCCO3)c(=O)c2ccc(C)nc21`, the cell count in test [1] stood at 315. The inhibition is 5.7% (inactive) in test [1], -39.4% (inactive) in test [3], 18.1% (inactive) in test [7] and 16.9% (inactive) in test [8]. Also, in test [2], the inhibition of aggregation is -17.4% (inactive). The nuclei count in test [2] worked out at 114%; in test [3] it was 115%. Moreover, the fluorescence slope is -0.49 (inactive) in test [4] and 0.00463 (inactive) in test [6]. The NADPH fluorescence slope in test [5] was -0.000144 (active).
Regarding `N#Cc1c(NC(=O)CSc2nc(N)cc(=O)[nH]2)sc2c1CCCCCC2`, the cell count in test [1] was 728. Moreover, the inhibition is -14% (inactive) in test [1], -105% (inactive) in test [3], -11.2% (inactive) in test [7] and -48.5% (inactive) in test [8]. Moreover, in test [2], the inhibition of aggregation is -2% (inactive). In addition, the nuclei count is 115% in test [2] and 122% in test [3]. Moreover, the values for the fluorescence slope in test [4] and in test [6] were -0.578 (inactive) and 0.00398 (inactive), respectively. The NADPH fluorescence slope in test [5] was -3.4e-05 (inactive).
Regarding `Cc1cc(C)n(CCCNC(=O)c2ccc(S(=O)(=O)NCc3ccco3)cc2)n1`, in test [1], the cell count came out at 682. The inhibition was -4.4% (inactive) in test [1], -9.9% (inactive) in test [3], 18.9% (inactive) in test [7] and 23% (inactive) in test [8]. Also, the inhibition of aggregation in test [2] is -3.9% (inactive). For the same molecule, the nuclei count in test [2] was 108%; in test [3], 136%. In addition, the fluorescence slope in test [4] was -0.562 (inactive); in test [6], 0.00603 (inactive). The NADPH fluorescence slope in test [5] is -8.3e-05 (inactive).
In the case of `CCOC(=O)N1CCN(CC(=O)Nc2c(C(=O)OC)[nH]c3cccc(Cl)c23)CC1`, the cell count in test [1] turned out to be 556. Moreover, the inhibition in test [1] is -15.5% (inactive); in test [3], -23.3% (inactive); in test [7], 20% (inactive); in test [8], -2.65% (inactive). Further, in test [2], the inhibition of aggregation was -5.4% (inactive). In addition, the nuclei count came out at 96.1% in test [2] and 94% in test [3]. The fluorescence slope is -0.214 (inactive) in test [4] and 0.00534 (inactive) in test [6]. Besides, the NADPH fluorescence slope in test [5] was -2.3e-05 (inactive).
`N#CCSCC(=O)Nc1ccc(F)cc1`: in test [1], the cell count was 511. Besides, the inhibition was 4.1% (inactive) in test [1], 10.5% (inactive) in test [3], 13.5% (inactive) in test [7] and 26.3% (inactive) in test [8]. Further, the inhibition of aggregation in test [2] is -5.3% (inactive). Also, the nuclei count in test [2] was 108%; in test [3] it was 99.2%. In addition, the fluorescence slope in test [4] is -0.462 (inactive); in test [6], 0.00474 (inactive). The NADPH fluorescence slope in test [5] is -5.6e-05 (inactive).
`COc1cccc(C(=O)Nc2ccc(N(C)C)cc2)c1OC`: the cell count in test [1] is 718. Further, the inhibition is 0.8% (inactive) in test [1], -79.8% (inactive) in test [3], -4.94% (inactive) in test [7] and -69.6% (inactive) in test [8]. Also, the inhibition of aggregation in test [2] was 1.4% (inactive). For the same molecule, the figures for the nuclei count in test [2] and in test [3] were 104% and 109%, respectively. Further, the values for the fluorescence slope in test [4] and in test [6] were -0.493 (inactive) and 0.00556 (inactive), respectively. Moreover, in test [5], the NADPH fluorescence slope was 1.7e-05 (inactive).
Consider `Cc1ccc(S(=O)(=O)NCCCCC(NC(=O)OC(C)(C)C)C(=O)O)cc1` (stereo not drawn) (tested in a mixture with another compound), for which the cell count in test [1] came out at 631. Besides, the inhibition in test [1] was 1.1% (inactive); in test [3] it was 34.4% (inactive); in test [7], 15.2% (inactive); in test [8] it was 13.1% (inactive). In addition, in test [2], the inhibition of aggregation was 5.6% (inactive). Further, the figures for the nuclei count in test [2] and in test [3] were 99.5% and 95.6%, respectively. Moreover, the fluorescence slope is -0.6 (inactive) in test [4] and 0.00344 (inactive) in test [6]. Besides, the NADPH fluorescence slope in test [5] is -3.1e-06 (inactive).
For `CCn1cc(C2=NOC(C(=O)Nc3cc(C)nn3-c3ccccc3)C2)c(C)n1` (stereo not drawn), the cell count in test [1] was 542. In addition, the inhibition in test [1] is -3.4% (inactive); in test [3], -52.6% (inactive); in test [7] it was -1.87% (inactive); in test [8], 98.7% (active). Moreover, in test [2], the inhibition of aggregation is 11.1% (inactive). For the same molecule, the nuclei count in test [2] was 93.2%; in test [3] it was 84.5%. In addition, the fluorescence slope in test [4] was -0.448 (inactive); in test [6], 0.00533 (inactive). For the same molecule, the NADPH fluorescence slope in test [5] was 9.7e-06 (inactive).
For `CCn1c(=O)n(CC(=O)Nc2cc(OC)ccc2OC)c(=O)c2ccccc21`, the cell count in test [1] was 696. Also, the inhibition is -1.6% (inactive) in test [1], -1.5% (inactive) in test [3], 24.5% (inactive) in test [7] and 23.2% (inactive) in test [8]. Moreover, the inhibition of aggregation in test [2] is 17.9% (inactive). For the same molecule, the nuclei count in test [2] was found to be 63.6%; in test [3], 99.5%. Further, the fluorescence slope in test [4] is -0.564 (inactive); in test [6], 0.00496 (inactive). Further, in test [5], the NADPH fluorescence slope was -5.4e-05 (inactive).
`Cc1ccnc(NC(=O)CCC(=O)N(CC(=O)NC2CCCCC2)c2cccc(C)c2C)c1`: in test [1], the cell count worked out at 426. The inhibition in test [1] was 4.4% (inactive); in test [3] it was 28.9% (inactive); in test [7], 13.1% (inactive); in test [8], 18.7% (inactive). In test [2], the inhibition of aggregation was -2.4% (inactive). Also, the results for the nuclei count in test [2] and in test [3] were 103% and 125%, respectively. Also, the fluorescence slope in test [4] is -0.626 (inactive); in test [6], 0.00484 (inactive). Further, the NADPH fluorescence slope in test [5] was 3.3e-05 (inactive).
On to `O=C(CN1C(=O)c2cccc3cccc1c23)Nc1ccccc1C(=O)NCc1ccco1`, for which the cell count in test [1] amounted to 584. Moreover, the inhibition in test [1] was -29.6% (inactive); in test [3], -37.6% (inactive); in test [7], 8.08% (inactive); in test [8], 13.4% (inactive). The inhibition of aggregation in test [2] is -3.5% (inactive). Also, the nuclei count in test [2] worked out at 98.7%; in test [3], 105%. Further, the fluorescence slope in test [4] is -0.0129 (inactive); in test [6] it was 0.00606 (inactive). In test [5], the NADPH fluorescence slope was -5.3e-06 (inactive).

The values are drawn from PubChem BioAssay.
